# Rows were chosen to be rich in hits. Some 2.4% of all compounds tested hit in one or more screens of this group.
# Rin1 Abl inh: inhibitors of Rin1-Abl protein binding, primary screen, biochemical, TR-FRET; Tyrosine-protein kinase ABL1 (Homo sapiens) + Ras and Rab interactor 1 (Homo sapiens), …; inhibition, % at 7.35 µM; hit rate 0.4% among 360,000; in the data active = inhibition above about 5%, passing the limit was not always enough
# HNF4A DNA FP: change in binding of human HNF4A to DNA, primary screen, biochemical, fluorescence polarization, FITC-DNA | Hepatocyte nuclear factor 4-alpha (Homo sapiens), P41235 | 1 h | activity change, % at 10 µM | hit rate 0.3% among 360,000 | AID 1224865, 2016; in the data active = activity change above about 30%, passing the limit was not always enough
# TPT1 inhibitor: Candida albicans TPT1 enzyme inhibitors, primary screen, biochemical, fluorescence polarization. tRNA 2'-phosphotransferase TPT1 (Candida albicans SC5314). recombinant caTPT1, FP RNA substrate dephosphorylation. inhibition, % at 5 µM. hit rate 0.81% among 300,000;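 active = inhibition above the mean of all tested compounds plus 3 SD, set per screening campaign, cut at about 24% in these data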;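 note: plate controls were DMSO alone for no effect and ferristatin control at 100 nM for full effect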
# Neddyl block: inhibitors of cullin neddylation, primary screen, biochemical, TR-FRET, uHTS, NAE and Ubc12; NEDD8-conjugating enzyme Ubc12 (Homo sapiens) + NEDD8-activating enzyme E1 regulatory …; inhibition, % at 25 µM; hit rate 0.58% among 360,000; AID 651699, 2012; in the data active = inhibition above about 36%
# Rpn11 inh: Rpn11 (PSMD14) deubiquitinase inhibitors, primary screen, biochemical, fluorescence polarization, uHTS. 26S proteasome non-ATPase regulatory subunit 14 (Homo sapiens), O00487. human 26S proteasome, Ub4-pepOG fluorescence polarization; 20S core pre-blocked with epoxomicin. inhibition, % at 20 µM. hit rate 0.59% among 360,000. AID 588493, 2011;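 active = inhibition at 20 µM, scaled to each plate's controls, above about 33%, limit read from the data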
# CSN deneddyl inh: inhibitors of CSN-mediated cullin deneddylation, primary screen, biochemical, fluorescence polarization, uHTS; COP9 signalosome complex subunit 5 (Homo sapiens), Q92905; Purified CSN, SCF-Nedd8-OG deneddylation; inhibition, % at 12.5 µM; hit rate 0.38% among 360,000;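 active = pattern-corrected inhibition above about 35%, with an unprinted fluorescence ratio check between 0.5 and 1.5, limit read from the data, passing the limit was not always enough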;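 note: 0% = enzyme with substrate and 100% = substrate without enzyme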
# Target sequence (Q92905 whole entry, looked up, one chain of several): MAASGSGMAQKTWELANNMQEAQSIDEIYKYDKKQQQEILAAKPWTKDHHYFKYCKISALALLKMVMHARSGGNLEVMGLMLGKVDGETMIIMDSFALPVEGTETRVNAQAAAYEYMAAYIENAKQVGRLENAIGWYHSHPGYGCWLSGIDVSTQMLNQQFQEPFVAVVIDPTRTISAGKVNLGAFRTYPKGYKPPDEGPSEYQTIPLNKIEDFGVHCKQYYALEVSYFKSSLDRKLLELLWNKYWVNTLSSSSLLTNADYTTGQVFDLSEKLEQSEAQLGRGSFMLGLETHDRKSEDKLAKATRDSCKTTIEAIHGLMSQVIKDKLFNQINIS
#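 Test system: Human Csn5 produced in HEK293T cells | Compound: 12.5 µM single point | Times: 90 min, room temperature | Signal: Fluorescence polarization readout | Read-out basis: % inhibition of substrate cleavage by Csn5 | Controls: no-enzyme wells high, enzyme-with-substrate wells low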
# caTPT1 confirm: Candida albicans TPT1 inhibitors, confirmation, biochemical, fluorescence polarization, triplicate; shares compounds with TPT1 inhibitor; recombinant caTPT1, RNase T1 coupled; inhibition, % at 5 µM; hit rate 74% among 2,400; AID 2149, 2009;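 active = inhibition above the primary screen limit, the mean inhibition of all tested compounds plus 3 SD, cut at about 25% in these data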
# RNase T1 counter: RNase T1 inhibitors, counter-screen for TPT1 inhibitor project, biochemical, fluorescence polarization; shares compounds with TPT1 inhibitor; RNase T1 cleavage, 1536-well; inhibition, % at 5 µM; hit rate 83% among 2,400; AID 2153, 2009;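 active = inhibition above the solvent-only control well mean plus 3 SD, limit set per screening run, cut at about 23% in these data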;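 note: plate controls were DMSO wells with enzyme for no effect and wells without RNase T1 for full effect; inhibitors block cleavage so intact labeled substrate keeps polarization high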
# The depositor's hits bear a star; / = not tested or not shown.
SMILES,Rin1 Abl inh,HNF4A DNA FP,TPT1 inhibitor,Neddyl block,Rpn11 inh,CSN deneddyl inh,caTPT1 confirm,RNase T1 counter
CC(C)/C=C1\CC/C(=C\c2ccc(N(C)C)cc2)C1=O,-3,121,121*,24,/,90,121*,118*
CCOc1cc(/C=C2\CCCC(C(=O)C(F)(F)F)=C2O)ccc1O,0,6,36*,6,3,5,44*,58*
Cc1ccc(S(=O)(=O)N2C[C@H]3[C@H]4C(=O)N(Cc5ccccc5)C(=O)[C@H]4CC(=O)[C@H]3[C@@H]2c2cccc3ccccc23)cc1,3,-2,/,-41,-1,-4,/,/
CC1CCc2c(sc(Nc3nc4c(F)cccc4s3)c2C(N)=O)C1 (configuration not stated),-3,37*,48*,/,/,12,57*,69*
CN1CCc2c(sc3c2C(=O)NC(c2cccs2)N3)C1 (configuration not stated),-7,1,34*,13,6,4,23,35*
CSc1ccccc1NC(=O)COC(=O)c1cnc(C)cn1,1,2,/,7,-4,-3,/,/
COc1ccccc1C(=O)NCCC(=O)NC1CCCCCC1,1,-5,/,-4,0,1,/,/
CC(=O)c1c(C)[nH]c(C(=O)Nc2ccccn2)c1C,3,-2,1,7,2,3,/,/
COc1cc(OC)c(OC)cc1/C=C1\CC(C)C/C(=C\c2cc(OC)c(OC)cc2OC)C1=O (configuration not stated),1,58*,74*,12,/,31,87*,95*
Nc1c(C(=O)Nc2nccs2)sc2nc(-c3cccs3)cc(C(F)(F)F)c12,1,61,31*,30,/,64,29*,41*
CN1CCc2c(sc3c2C(=O)NC(/C=C\c2ccccc2)N3)C1 (configuration not stated),-1,9,22,25,/,19,/,/
COc1ccc(N2CCN(C(=O)c3ccc4c(c3)NC(=O)C(CSCc3cccc(F)c3)N4)CC2)cc1 (configuration not stated),/,/,85*,/,/,/,8,14
Oc1[nH]c2ccccc2c1/C=N/c1nccs1,-3,18,36*,-24,34,15,35*,45*
O=C(NC1CCCCC1)C(c1ccc(F)cc1)N(Cc1ccco1)C(=O)c1ccccn1 (configuration not stated),5,5,-1,-2,-4,-4,/,/
COc1ccc(C(=O)Nc2cc(C(C)=O)c(/C=C/N(C)C)oc2=O)cc1,-19,117*,114*,-121,/,52*,125*,130*
CC(C)c1ccc(/C=C2\Oc3c(ccc(O)c3CN3CCN(C)CC3)C2=O)cc1,-2,5,37*,28,12,7,40*,51*
CC(=O)Nc1sc(/C(C#N)=C\c2cccc(Cl)c2)nc1-c1ccc(C)cc1,4,32,36*,32,/,39,36*,48*
COCCC1CCCCN1C(=O)c1cc(COc2cccc(C(C)=O)c2)on1 (configuration not stated),0,0,2,-5,-1,-1,/,/
CCOC(=O)C1=CCC(c2ccc(C)cc2)N(S(=O)(=O)c2ccc(C)cc2)C1 (configuration not stated),0,-1,/,-1,-3,-3,/,/

# Screens (PubChem BioAssay)
